This is an account of results in ChEMBL document CHEMBL3244220, “Diuretic activity of Mannich base derivatives of ethacrynic acid and certain ethacrynic acid analogues” (J Med Chem, 1978).

Data set [1] relates to Canis familiaris. The data set is described as follows: Toxicity in mongrel dog assessed as change in blood pressure at 17 umol/kg, iv for 10 mins. It is filed as organism-based, Canis lupus familiaris. The following applies: in vivo.
Data set [2] in a line: Solubility of the compound in 0.9% saline. It is filed as physicochemical. The following applies: buffer.
Data set [3] is described as follows: Metabolic stability in dog urine assessed as ethacrynic acid release after 72 hrs at pH 7 +/- 0.5 by NMR/TLC analysis. It is filed as ADME, tissue-based, Canis lupus familiaris. The note with it: pH 7, 72 h.
Data set [4] has as its system Canis familiaris. The data set is described as follows: Diuretic activity in mongrel dog assessed as decrease in glomerular filtration rate during 2 hrs period at 17 umol/kg, iv for 10 mins. The class given is functional, organism-based. The following applies: Canis lupus familiaris, Urine. The method, boiled down: (§1)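 Single 17.0 μmol/kg iv dose in 10 mL 0.9% saline, given over 10 min; sodium salts formed with NaHCO3 where needed. GFR from plasma and urine inulin; Na by flame photometry. Changes per kg computed for each 10-min period after dosing minus the predrug period; mean Δ ± SEM, paired comparison, p < 0.05.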

Data set [5] deals with Canis familiaris. The data set is described as follows: Diuretic activity in mongrel dog assessed as decrease in rate of sodium excretion during 2 hrs period at 17 umol/kg, iv for 10 mins. It is filed as functional, organism-based. The note with it: Canis lupus familiaris, Urine. An outline of the steps:
as §1

The subject of data set [6] is Canis familiaris. The data set is described as follows: Inhibition of ethacrynic acid-induced diuresis in mongrel dog assessed as decrease in glomerular filtration rate during 2 hrs period at 17 umol/kg, iv for 10 mins. The class given is organism-based, Canis lupus familiaris. The note with it: in vivo. The method, boiled down:
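Dogs received 17.0 μmol/kg iv over 10 min, and renal parameters were followed for 2 h. Sodium ethacrynate, 3.3 μmol/kg iv in 10 mL saline over 10 min, was then given. Inulin GFR/kg and Na excretion/kg were taken per 10-min period as change from the predrug value; mean Δ ± SEM; paired comparison, p < 0.05.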

Data set [7] concerns Canis familiaris. The data set is described as follows: Toxicity in mongrel dog assessed as increase in systolic pressure at 17 umol/kg, iv for 10 mins. The class given is organism-based, Canis lupus familiaris. The note with it: in vivo.
For data set [8], the system named is Canis familiaris. Description: Toxicity in mongrel dog assessed as increase in diastolic pressure at 17 umol/kg, iv for 10 mins. The note with it: in vivo. It is filed as organism-based, Canis lupus familiaris.
Data set [9] can be described thus: Biotransformation in mongrel dog assessed as ethacrynic acid-glutathione in urine at 17 umol/kg, iv for 10 mins after 2 hrs. The note with it: in vivo. It is filed as ADME, organism-based, Canis lupus familiaris. An outline of the steps: (§2)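 Dogs given 17.0 μmol/kg iv in 10 mL 0.9% saline, prepared 3–5 min before dosing and infused over 10 min. Urine collected for 2 h after dosing and freeze-dried in 1-h portions; control urine from nine 10-min predrug periods handled the same way. Residues taken up in H2O and run on cellulose TLC in n-BuOH–C6H6–MeOH–H2O (20:10:12.5:10); spots located by UV and ninhydrin.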

Data set [10] is described as follows: Biotransformation in mongrel dog assessed as ethacrynic acid-cysteine in urine at 17 umol/kg, iv for 10 mins after 2 hrs. The class given is ADME, organism-based, Canis lupus familiaris. The following applies: in vivo. The method, boiled down: as §2

Activity calls are given as the source filed them. The calls are words filed in the database; no cut-off is given here.

Consider `CN(C)CC(C)(C)C(=O)c1ccc(OCC(=O)O)c(Cl)c1Cl.Cl`, for which the values for the Activity entry with Canis familiaris [1] and in the data set with Canis familiaris [6] were “Non-toxic” and “Toxic”, respectively. In addition, the solubility result in data set [2] is “soluble”. Moreover, the Stability result in [3] is reported as “Stable”. Besides, the outcome in the data set on Canis familiaris [4] and in the data set on Canis familiaris [5] was inactive.

In the case of `C=C(CC)C(=O)c1ccc(OCC(=O)[O-])cc1.[Na+]`, the Activity entry with Canis familiaris [1] and in the data set on Canis familiaris [6] was “Non-toxic” throughout. The result in the data set on Canis familiaris [4] was inactive.

With `CCC(CN(C)C)C(=O)c1ccc(OCC(=O)O)cc1.Cl` (stereo not given), the Activity result in the data set with Canis familiaris [1] and in the data set with Canis familiaris [6] was “Non-toxic” in each case. Further, the solubility entry in [2] is “soluble”. Further, the Stability result in data set [3] is recorded as “Stable”. Further, the result in the data set with Canis familiaris [4] was inactive.

Regarding `C=C(C)C(=O)c1ccc(OCC(=O)[O-])c(Cl)c1Cl.[Na+]`, the Activity entry with Canis familiaris [7] and in the data set with Canis familiaris [8] was “Toxic” throughout. Also, in the data set on Canis familiaris [4], the result was Active.

On to `CCC(CN(C)C)C(=O)c1ccc(OCC(=O)O)c(Cl)c1Cl.Cl` (stereo not given), for which the Activity entry in the data set on Canis familiaris [1] is “Non-toxic”. The solubility result in [2] is recorded as “soluble”. The Drug metabolism result in [9] and in data set [10] was “metabolite_detected” throughout. Besides, the Stability entry in [3] is recorded as “Unstable”. Further, in the data set on Canis familiaris [4], the result was Active.

As for `C=C(CC)C(=O)c1ccc(OCC(=O)[O-])c(Cl)c1Cl.[Na+]` [ETHACRYNATE SODIUM], the Activity result in the data set with Canis familiaris [1] is reported as “Non-toxic”. Besides, the outcome in the data set on Canis familiaris [4] was Active.
